Assay [1] concerns the target T1, GABA-A receptor; alpha-1/beta-2/gamma-2 (Homo sapiens) (UniProt P14867+P47870+P18507). Kind of assay: Positive allosteric modulator activity at human alpha1beta2Sgamma2S GABA-A receptor expressed in Xenopus laevis oocytes assessed as potentiation of EC10 GABA response by two electrode voltage-clamp assay relative to control. The class given is cell-based. The conditions noted are these: Oocyte. The gist of the method:
(§1)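 Same sequence as the EC50 potentiation protocol: baseline GABA doses, ligand alone, 30 s incubation, then coapplication, then two GABA check doses. Here 40 μM PAM is coapplied with an EC10–15 GABA dose. The EC10–15 for each mutant receptor was verified from full GABA dose–response curves.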
On the technique in general: Two-electrode voltage clamp is typically applied to oocytes expressing channels or transporters.

Assay [2] concerns the target GABA-A receptor; GABA-A site (alpha1/beta2 interface) (Homo sapiens) (UniProt P14867+P47870). Kind of assay: Positive allosteric modulator activity at human alpha1beta2S GABA-A receptor expressed in Xenopus laevis oocytes assessed as potentiation of EC50 GABA response at 40 uM by two electrode voltage-clamp assay relative to control. The class given is cell-based. Particulars: Oocyte. The gist of the method: (§2)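 Two-electrode voltage clamp in oocytes. Three GABA EC50 applications set the baseline. The test ligand alone is then given at 40 μM, followed after a 30 s incubation by GABA EC50 plus 40 μM ligand. Two further GABA EC50 doses check receptor function after modulation. Result is the percent change relative to the GABA-only baseline.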

The target of assay [3] is T1, GABA-A receptor; alpha-1/beta-2/gamma-2 (Homo sapiens). Kind of assay: Positive allosteric modulator activity at human alpha1beta2Sgamma2S GABA-A receptor expressed in Xenopus laevis oocytes assessed as potentiation of EC50 GABA response at 40 uM by two electrode voltage-clamp assay relative to control. The class given is cell-based. Particulars: Oocyte. The gist of the method:
as §2

For assay [4] the target is unchanged. Kind of assay: Agonist activity at human alpha1beta2Sgamma2S GABA-A receptor expressed in Xenopus laevis oocytes by two electrode voltage-clamp assay. The class given is cell-based. The conditions noted are these: Oocyte, filed as agonist. The gist of the method:
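Test ligand applied alone at 40 μM to oocytes expressing human α1β2γ2 receptors. Current read by two-electrode voltage clamp and compared with GABA EC50 responses recorded in the same sequence.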

Assay [5] can be described thus: Positive allosteric modulator activity at rat alpha1beta2gamma2L GABA-A receptor expressed in Xenopus laevis oocytes in presence of EC2-5 GABA by two-electrode voltage clamp assay. The assay is classed as cell-based. The conditions noted are these: Oocyte.
Assay [6] relates to Oocyte. Kind of assay: Positive allosteric modulator activity at human GABA-A receptor alpha1beta2Sgamma2S Q88C mutant expressed in Xenopus laevis oocytes assessed as potentiation of EC10 GABA response by two electrode voltage-clamp assay relative to control. The assay is classed as cell-based. The conditions noted are these: filed as positive allosteric modulator. The gist of the method:
as §1

Assay [7] concerns the target T1, GABA-A receptor; alpha-1/beta-2/gamma-2 (Homo sapiens). Put plainly: Positive allosteric modulator activity at human alpha1beta2Sgamma2S GABA-A receptor expressed in Xenopus laevis oocytes in presence of EC50 GABA by two electrode voltage-clamp assay. The class given is cell-based. The conditions noted are these: Oocyte, filed as positive allosteric modulator.
In assay [8] the test system is Oocyte. Put plainly: Positive allosteric modulator activity at human GABA-A receptor alpha1beta2Sgamma2S S297I/N289I/S319I triple mutant expressed in Xenopus laevis oocytes assessed as potentiation of EC10 GABA response by two electrode voltage-clamp assay relative to control. The class given is cell-based. The gist of the method:
as §1

Assay [9] has as its system Oocyte. Kind of assay: Positive allosteric modulator activity at human GABA-A receptor alpha1beta2Sgamma2S H129R mutant expressed in Xenopus laevis oocytes assessed as potentiation of EC10 GABA response by two electrode voltage-clamp assay relative to control. The assay is classed as cell-based. Particulars: filed as positive allosteric modulator. The gist of the method: as §1

Assay [10] relates to Oocyte. Kind of assay: Positive allosteric modulator activity at human GABA-A receptor alpha1beta2Sgamma2S Y209Q mutant expressed in Xenopus laevis oocytes assessed as potentiation of EC10 GABA response by two electrode voltage-clamp assay relative to control. The assay is classed as cell-based. The conditions noted are these: filed as positive allosteric modulator. The gist of the method: as §1

The target of assay [11] is T2, GABA-A receptor; alpha-1/beta-2/gamma-2 (Homo sapiens, UniProt P14867+P18507+P47870).
T2 sequence (P14867 whole entry): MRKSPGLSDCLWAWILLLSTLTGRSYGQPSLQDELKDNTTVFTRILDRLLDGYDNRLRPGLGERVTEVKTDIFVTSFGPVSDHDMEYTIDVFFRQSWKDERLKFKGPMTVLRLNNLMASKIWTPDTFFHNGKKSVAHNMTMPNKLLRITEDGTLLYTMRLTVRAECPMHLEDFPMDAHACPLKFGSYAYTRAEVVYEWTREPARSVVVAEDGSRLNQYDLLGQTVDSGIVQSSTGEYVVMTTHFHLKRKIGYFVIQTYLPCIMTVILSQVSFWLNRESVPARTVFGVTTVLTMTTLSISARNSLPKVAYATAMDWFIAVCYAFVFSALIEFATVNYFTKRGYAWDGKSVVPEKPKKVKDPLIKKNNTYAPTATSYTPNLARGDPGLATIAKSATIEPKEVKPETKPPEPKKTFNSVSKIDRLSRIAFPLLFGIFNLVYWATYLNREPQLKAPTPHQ
T2 sequence (P47870 whole entry): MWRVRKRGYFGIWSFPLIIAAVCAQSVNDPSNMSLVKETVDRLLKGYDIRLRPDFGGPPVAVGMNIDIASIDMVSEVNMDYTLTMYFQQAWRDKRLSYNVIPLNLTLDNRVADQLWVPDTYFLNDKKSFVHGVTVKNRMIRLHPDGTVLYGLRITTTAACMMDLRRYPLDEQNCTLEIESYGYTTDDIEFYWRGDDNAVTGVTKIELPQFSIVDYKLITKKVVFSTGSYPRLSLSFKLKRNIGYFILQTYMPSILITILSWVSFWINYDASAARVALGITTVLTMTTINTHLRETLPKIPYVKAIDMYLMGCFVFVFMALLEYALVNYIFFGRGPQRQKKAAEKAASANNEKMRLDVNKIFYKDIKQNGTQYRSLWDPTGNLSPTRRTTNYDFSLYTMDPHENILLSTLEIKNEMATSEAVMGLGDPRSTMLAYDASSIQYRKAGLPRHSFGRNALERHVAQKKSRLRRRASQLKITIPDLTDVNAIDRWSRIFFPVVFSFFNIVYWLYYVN
T2 sequence (P18507 whole entry): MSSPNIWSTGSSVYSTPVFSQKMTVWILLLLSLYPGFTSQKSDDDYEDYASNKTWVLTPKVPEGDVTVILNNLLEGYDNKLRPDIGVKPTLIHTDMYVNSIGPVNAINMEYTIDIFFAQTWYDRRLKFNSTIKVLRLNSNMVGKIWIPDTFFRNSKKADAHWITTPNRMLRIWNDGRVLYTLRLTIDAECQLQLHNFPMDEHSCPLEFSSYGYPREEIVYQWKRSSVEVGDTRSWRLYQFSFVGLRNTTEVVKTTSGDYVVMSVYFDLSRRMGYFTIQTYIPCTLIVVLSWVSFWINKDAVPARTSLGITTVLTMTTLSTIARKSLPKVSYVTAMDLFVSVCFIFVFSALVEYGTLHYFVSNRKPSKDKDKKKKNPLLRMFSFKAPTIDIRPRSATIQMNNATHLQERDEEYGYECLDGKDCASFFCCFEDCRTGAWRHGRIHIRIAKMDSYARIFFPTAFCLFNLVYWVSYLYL
Put plainly: Positive allosteric modulator activity at human alpha1beta2Sgamma2S GABA-A receptor expressed in Xenopus laevis oocytes in presence of EC5 GABA by two electrode voltage-clamp assay. The class given is cell-based, Oocyte. The gist of the method: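 Modulator dose–response with each concentration coapplied with GABA EC5. The peak current at GABA EC5 alone was subtracted from all responses, and the EC50 was taken from the fitted curve.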

Where [12] appears, read: filed as positive allosteric modulator.

pEC50: −log10 of the molar value. The source made the active and inactive calls. The calls are words filed in the database; no cut-off is given here.

As usually defined, the pEC50 is the negative decadic logarithm of the EC50, by convention in mol/L.

`COc1ccc([C@@]23N(C)CC[C@]2(O)c2ccccc2N3C)cc1` (racemic): the result in assay [1] was inactive. `COc1ccc2c(c1)[C@@]1(O)CCN(C)[C@@]1(c1ccccc1)N2C`: the Activity in [1] is 17%. As to `CN1CC[C@]2(O)c3ccccc3N(C)[C@]12c1ccccc1` [listing 1 of 2 here], the figures for the Activity in [2], in [3] and in [1] (setting [12]) were 17%, 16% and 125%, respectively. Take `CN1CC[C@]2(O)c3cc(I)ccc3N(C)[C@]12c1ccccc1`: the result in [4] was Active. Moreover, the Activity in assay [1] (setting [12]) was 231%. `CN1CC[C@@]2(O)c3ccccc3N(C)[C@@]12c1ccc(Br)cc1`: in [1] (setting [12]), the Activity is 155%. Same read-out and setting: then `CN1CC[C@]2(F)c3ccccc3N(C)[C@]12c1ccccc1`, with 100%.

On to `CCN(CC)CCN1C(=O)CN=C(c2ccccc2F)c2cc(Cl)ccc21` [FLURAZEPAM], for which the pEC50 in [5] is 6.57. The same measure, in the same setting: then `Cc1ccc(-c2nc3ccc(C)cn3c2CC(=O)N(C)C)cc1` [ZOLPIDEM], with 6.47. `CN1c2ccccc2[C@@]2(O)CCN(C(=O)OCc3ccccc3)[C@@]12c1ccccc1`: the Activity in [1] came to 9.6%. Take `CN1CC[C@]2(O)c3ccccc3N(C)[C@]12c1ccccc1` (racemic): the Activity in assay [2] was 28%; in [3], 17%; in the assay on Oocyte [8], 1%; in [1] (setting [12]) it was 62%. Also, the result (in the assay on Oocyte [6]; in assay [7]; with Oocyte [9]; in the assay with Oocyte [10]) was Active.

As to `CO[C@]12CCN(C)[C@@]1(c1ccccc1)N(C)c1ccccc12`, the Activity in assay [1] was 21%.

For the compound `CN1c2ccccc2[C@@]2(O)CCN[C@@]12c1ccccc1`, the Activity in assay [1] (setting [12]) came to 41%.

Turning to `CN1CC[C@]2(O)c3cc(C(F)(F)F)ccc3N(C)[C@]12c1ccccc1`, the Activity in assay [1] (setting [12]) was 108%. For the compound `CN1CC[C@@]2(O)c3cc(N4CCOCC4)ccc3N(C)[C@@]12c1ccccc1`, the Activity in [1] is -4.8%. For the compound `CN1CC[C@]2(O)c3ccccc3N(C)[C@]12c1ccc(Br)cc1`, the Activity in assay [1] (setting [12]) was determined as 98%. `CN1CC[C@]2(O)c3ccccc3N(C)[C@]12c1ccccc1` [listing 2 of 2 here]: the pEC50 in assay [11] was 3.96. In the case of `CN1CC[C@]2(O)c3cc(Br)ccc3N(C)[C@]12c1ccccc1`, the outcome in assay [4] was Active. The Activity in [1] (setting [12]) came to 213%. For `CN1CC[C@@]2(O)c3ccccc3N(C)[C@@]12c1ccccc1`, the Activity in [2] is 9.2%.

Values taken from ChEMBL document CHEMBL4725470, “Synthesis and Biological Evaluation of Pyrroloindolines as Positive Allosteric Modulators of the α1β2γ2 GABA Receptor” (ACS Med Chem Lett, 2020).
